A selection: hits, their analogues and other compounds. The true share with any hit is near 6.1%.
hDAT+cocaine – changed hDAT dopamine uptake under cocaine IC80, either direction, primary screen, cocaine antagonist project, cell-based, LLC-PK1 hDAT, [14C]-dopamine uptake, MLSMR; 1.3% of 110,000 active; LLC-PK1 hDAT cells, [14C]-dopamine uptake with cocaine IC80; actives deviate in either direction; B-score at 10 µM; Sodium-dependent dopamine transporter (Homo sapiens), Q01959;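 active = Z score or B-score, a plate-position-corrected score, falls beyond the plate's 99.7% confidence bounds, in either direction; inactive = both scores lie inside the 99.7% bounds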;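 note: scored against the spread of the other compound wells on the same plate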
Target sequence (Q01959 whole entry, looked up): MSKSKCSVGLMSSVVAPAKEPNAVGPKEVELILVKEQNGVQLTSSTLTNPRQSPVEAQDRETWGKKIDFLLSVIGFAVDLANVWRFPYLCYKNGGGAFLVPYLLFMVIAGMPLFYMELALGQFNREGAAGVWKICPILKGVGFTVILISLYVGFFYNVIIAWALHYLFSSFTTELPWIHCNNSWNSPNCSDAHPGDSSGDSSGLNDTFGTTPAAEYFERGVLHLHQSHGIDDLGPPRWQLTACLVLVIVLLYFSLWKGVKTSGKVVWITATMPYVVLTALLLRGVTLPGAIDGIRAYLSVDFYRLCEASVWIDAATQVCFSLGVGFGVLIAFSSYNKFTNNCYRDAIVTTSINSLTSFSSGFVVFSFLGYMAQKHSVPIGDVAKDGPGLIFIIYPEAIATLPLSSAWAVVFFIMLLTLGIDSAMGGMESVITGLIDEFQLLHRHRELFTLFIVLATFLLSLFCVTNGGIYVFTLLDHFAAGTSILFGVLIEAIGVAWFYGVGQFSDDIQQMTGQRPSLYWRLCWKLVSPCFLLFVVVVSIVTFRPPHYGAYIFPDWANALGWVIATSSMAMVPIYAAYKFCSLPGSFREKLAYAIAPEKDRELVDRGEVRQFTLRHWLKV
Yeast lifespan up – compounds extending yeast replicative lifespan, primary screen, S. cerevisiae, OD615. S. cerevisiae growth with nicotinamide; deaD strain in restrictive glucose medium. inhibition of the nicotinamide effect, % at 10 µM. 0.68% of 130,000 active;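 active = inhibition above a set limit, placed 3 SD over the median of all compounds, cut at about 26% in these data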;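 note: 0% = nicotinamide-treated wells and 100% = cells grown without nicotinamide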
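Measured by: optical density (absorbance) at 615 nm; System: modified budding yeast, DeaD strain; Medium: restrictive CSMM-D dextrose medium; Timing: 4 h preincubation then 48 h treatment at 30 °C.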
BB579 growth dn – growth inhibitors of yeast BB579 in restrictive medium, primary screen, yeast lifespan-shortening project, S. cerevisiae; OD615, 48 h; inhibition, % at 10 µM; 0.51% of 140,000 active;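 active = inhibition above a set limit, 3 SD over the mean compound inhibition, cut at about 44% in these data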
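Assay system: S. cerevisiae DeaD strain BB579 yeast. Medium: CSMM-D restrictive synthetic medium containing dextrose (glucose). Times: 4 h cell preincubation, 48 h compound exposure, 30 °C humidified. Signal: OD615 turbidity measurement. Benchmarks: positive control amphotericin B 10 µg/mL.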
WT yeast gro inh – growth inhibition of WT strain, primary screen, mitochondrial fusion inhibitor project, WT and mutant strains, chemical genetic. mitochondrial fusion phenotypic screen. inhibition, % at 10 µM. 2.1% of 190,000 active. AID 1362, 2008; in the data active = inhibition above about 58%; tested in S. cerevisiae
RAM inhibit – inhibitors of the yeast RAM network, primary screen, dse1pr::URA3 reporter, 5-FOA selection | S. cerevisiae dse1pr::URA3 reporter, 5-FOA growth OD615, 2 d; analog-sensitive cbk1-as2 kinase mutant strain | 1.8% of 190,000 active | inhibition, % at 50 µM;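 active = inhibition above a set limit, 3 SD over mean compound inhibition, cut at about 8.4% in these data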;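 note: 0% = DMSO-only wells with no growth and 100% = 10 µM 1-NA-PP1 full growth; inhibition rescues growth on 5-FOA so higher OD means more RAM inhibition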
Measles CPE – compounds protecting cells from measles virus cytopathic effect, primary screen, measles RdRp inhibitor project, single point, MLSMR library, absorbance; Measles virus-infected cells, CPE protection; protection (pct of control), % at 4 µM; 1.5% of 140,000 active; in the data active = protection mostly above about 24%, no sharp cut-off; inactive = mostly below about 26%
Starred values were filed as active, the others as inactive; · = no result shown.

SMILES | hDAT+cocaine | Yeast lifespan up | BB579 growth dn | WT yeast gro inh | RAM inhibit | Measles CPE
CC(=O)N1N=C(c2ccc(Br)cc2)CC1c1cn(C)c2ccccc12 (stereo unspecified) | · | 7 | -21 | 74* | 5 | 10
Clc1ccc2c(c1)CNc1c(ncnc1N1CCOCC1)O2 | 0.65 | -4 | -7 | -6 | 0 | 19
COc1cc2c(cc1C=O)OC(C)C2 (stereo unspecified) | · | · | · | 0 | 1 | ·
COc1ccc(O[C@H]2C=C[C@@H](c3ccccc3)O[C@@H]2COC(=O)CC/C(C)=N/O[C@@H](C)CN2CCCCc3nc(C)c(C)cc32)cc1 | · | -3 | -44 | 67* | -1 | 10
CCCCOC(=O)Nc1ccc(S(=O)(=O)Nn2cnnc2)cc1 | 0.79 | -11 | -34 | -3 | -1 | 18*
C/C(Nc1ccc(F)cc1)=C(/C#N)C(N)=O | -0.48 | -2 | -8 | 9 | 0 | 5
CC(C)Cc1nc(NCCN2CCOCC2)c(C#N)c2c1COC(C)(C)C2 | 0.29 | -22 | -38 | 2 | 2 | 7
CN(C)c1cc[n+](CC(=O)Nc2ccc(Oc3ccccc3)cc2)cc1 | · | · | · | 76* | 2 | ·
O=C1N(c2cccc3ccccc23)C(c2ccccc2)N2CCCN12 (stereo unspecified) | · | 1 | -3 | -2 | 2 | 20*
O=[N+]([O-])c1ccc(Cl)c(S(=O)(=O)N2CCCCCC2)c1 | · | 5 | 57* | -1 | 1 | 9
COCCNC(=O)C1(C)C=CC2(CCCCC2)N1C(=O)c1ccccc1 (stereo unspecified) | -0.0034 | 3 | -53 | -8 | 0 | 22*
O=C(CN1C(=O)NC2(CCc3ccccc32)C1=O)c1ccc2c(c1)OCCO2 (stereo unspecified) | 1.5 | 34 | -23 | -5 | 0 | 20
C=CCN1C(=O)C(Cc2ccc(OCC)cc2)S/C1=N\N=C\c1cccs1 (stereo unspecified) | 0.5 | 30* | -44 | 32 | 9.3* | 3
Cc1cc(C)c(NC2=NCC(=O)N2C2CCCCC2)c(C)c1 | 0.86 | -9 | -44 | 68* | 0 | 23
COCCN(C(=S)Nc1cccc(OC)c1)C(C)c1cccs1 (stereo unspecified) | · | -3 | -58 | 44 | 1 | 13
CCCCn1c(SCC(=O)Nc2cc(NC(=O)c3ccco3)ccc2C)nc2ccccc2c1=O | 1.2 | -4 | 0 | 6 | 3 | 14
CC1(C)CC(=O)C2=C(C1)OC1=C(C(=O)CC(C)(C)C1)C2c1ccc(O)cc1O | -1.1 | 42* | 5 | 5 | 2 | 1
c1ccc2c(-c3[nH]ncc3CNCCCn3ncc4ccccc43)cccc2c1 | · | · | · | 4 | 1 | ·
CC1(C)CC(=O)C(C(C2=C(O)CC(C)(C)CC2=O)c2ccc(Br)s2)C(=O)C1 (stereo unspecified) | · | 30* | -8 | 6 | -1 | 25
Cc1ccc(-c2nc3cc(Br)cnc3nc2-c2ccc(C)cc2)cc1 | · | · | · | 77* | 3 | ·
COc1ccc(NC(=O)c2ccc(COCC(F)(F)C(F)F)cc2)cc1OC | · | -2 | -4 | -10 | 6 | 13
COc1cc(OC)cc(C(=O)N[C@H](C(=O)OCC(=O)N2CCc3ccccc32)C(C)C)c1 | · | · | · | -15 | 3 | ·
Cc1nc(N2CCCCC2C)c2c(C)c(C(=O)Nc3ccccc3C(F)(F)F)sc2n1 (stereo unspecified) | · | · | · | 75* | 0 | ·
CC(=O)CC(c1ccc([N+](=O)[O-])cc1)c1c(O)c2ccccc2oc1=O (stereo unspecified) | 0.53 | -5 | -34 | -6 | 0 | 36*
Cc1cc(C(=O)Nc2c(C)n(C)n(-c3ccccc3)c2=O)on1 | -0.94 | -4 | -29 | 8 | 1 | 8
SMILES | hDAT+cocaine | Yeast lifespan up | BB579 growth dn | WT yeast gro inh | RAM inhibit | Measles CPE
CC1=C(C(=O)OCc2ccccc2)C(c2ccccc2-c2ccccc2)NC(=O)N1CCCCCC(=O)O (stereo unspecified) | 2.8* | 11 | -60 | 15 | 4 | 2
Cc1nn(C)c(C)c1S(=O)(=O)N(CC(=O)N1CCc2ccccc2C1)c1ccc(C(C)C)cc1 | 1.9 | -9 | -58 | 17 | 5 | 3
S=c1[nH]nc(-c2cccs2)n1/N=C/c1c(Cl)cccc1Cl | · | · | · | 14 | 3 | ·
Cc1ccc(N=Cc2c(O)n(-c3ccc4c(c3)OCO4)c(=O)c3ccccc23)cc1 | 0.07 | -6 | -4 | 73* | 2 | 20
N=c1oc2ccc3ccccc3c2cc1C(N)=S | · | · | · | -7 | 0 | ·
C=CCn1c(-c2ccc(N)cc2)nc2ccccc21 | -0.065 | -6 | -46 | 7 | 1 | 10
CCN(CC)S(=O)(=O)c1cc(C(=O)OCC(=O)Nc2ccc(-c3nc4ccc(C)cc4s3)cc2)ccc1F | · | 5 | -35 | -1 | 7 | 4
CCOC(=O)CN(c1ccccn1)S(=O)(=O)c1ccccc1 | -0.39 | -8 | 19 | -2 | 0 | 35*
CCn1c(=O)n(CC)c2cc(S(=O)(=O)N3CCc4ccccc43)ccc21 | 1.2 | -17 | -21 | 12 | 1 | 8
CCOC(=O)CSc1nnc(CNC(=O)Cc2ccccc2)n1C | -0.17 | -5 | -12 | -17 | 0 | 7
Cc1noc(C)c1CS(=O)(=O)c1ccc(Br)cc1 | · | 56* | 1 | -4 | 1 | 3
Cc1ccc(-c2nc3ccccc3n3c(C)nnc23)cc1 | -0.87 | -6 | 8 | -7 | 1 | 3
CC(NC(=O)Cn1ncc(Cl)c(Cl)c1=O)C12CC3CC(CC(C3)C1)C2 (stereo unspecified) | · | 8 | -23 | 64* | -1 | 0
Cc1ccc(/C=C/C(=O)NC2CCCCCCC2)o1 | · | 38* | -66 | -6 | 0 | 10
CCc1ccc(/C=N/NC(=S)NCCc2ccccc2)cc1 | -0.59 | 14 | -29 | -17 | 8.5* | 3
C=C(C)C1CC=C(C)/C(=N\NC(=O)CNc2cccc3ccccc23)C1 (stereo unspecified) | · | 2 | 0 | 21 | 1 | 16
COC(=O)c1ccc(-c2sc3nc(N4CCOCC4)c4c(c3c2N)CCCC4)o1 | 0.026 | -22 | -19 | 62* | 7 | 5
C=C(C)COc1ccc(-c2nc(N)ncc2-c2ccc(OC)cc2)c(O)c1 | 0.63 | 3 | -93 | 84* | 1 | 5
CC(Oc1ccc(Cl)cc1Cl)C(=O)NC1=NN(c2ccccc2)C(=O)C1 (stereo unspecified) | 0.96 | -19 | 98* | 49 | 1 | 2
N#C/C(=C\c1ccccc1[N+](=O)[O-])C(=O)NC1CCCCC1 | · | · | · | 58* | -2 | ·
COc1ccc(N2C(=O)N(Cc3cccc(F)c3)c3ccccc3S2(=O)=O)cc1 | 1.2 | · | · | 11 | 8.8* | ·
C[C@H]1O[C@@H](O[C@H]2[C@@H](O)C[C@H](O[C@H]3[C@@H](O)C[C@H](O[C@H]4CC[C@@]5(C)[C@H](CC[C@@H]6[C@@H]5C[C@@H](O)[C@]5(C)[C@@H](C7=CC(=O)OC7)CC[C@]65O)C4)O[C@@H]3C)O[C@@H]2C)C[C@H](O)[C@@H]1O | -6.2* | 4 | -25 | -5 | 0 | -1
COc1ccc(C(=O)CCC(C)(C)[N+](=O)[O-])cc1 | · | · | · | -4 | 1 | ·
Cc1ccc(C(C)C)c(OCCCNCc2cccnc2)c1 | · | · | · | 9 | 1 | ·
